Screens: PubChem BioAssay, several laboratories
HCV NS3 hel inh: inhibitors of HCV NS3 helicase, primary screen, biochemical, Cy5 molecular beacon fluorescence | Hepatitis C virus NS3 helicase | NS3 helicase DNA unwinding | inhibition, % at 10.9 µM | actives 0.56% (n = 290,000);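 active = inhibition above the mean of all tested compounds plus 3 SD, set per campaign, cut at about 35% in these data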;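 note: 0% = DMSO wells and 100% = thioflavine S control wells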
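Material: hepatitis C virus NS3 helicase domain fragment enzyme; measured by: Cy5 fluorescence, 0 and 60 min reads; control set: DMSO and thioflavine S; incubation: 60 min unwinding reaction at 25 °C after ATP addition; read-out basis: % inhibition from 60/0 min fluorescence ratio, DMSO 0%, thioflavine S 100%; repeats: singlicate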
HSP90 inh: HSP90 inhibitors, primary screen, cell lysate, luminescence; Heat shock protein HSP 90 (rabbit reticulocyte lysate; luciferase refolding); Rabbit reticulocyte lysate, luciferase refolding luminescence, 3 h; inhibition, % at 5.6 µM; actives 0.91% (n = 290,000);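 active = inhibition above the screen-wide mean plus 3 SD, computed separately per campaign, cut at about 16% in these data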;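 note: 0% = DMSO wells and 100% = 60 µM geldanamycin wells; inhibitors lower the luminescence because luciferase stays unfolded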
HSF1 inhib: HSF1 inhibitors in luciferase reporter cells, primary screen, cell-based, NIH3T3, luminescence. NIH3T3-HGL HSE-luciferase, MG132-induced, luminescence 8 h; stronger effect = lower value. activity change, negative = inhibition, % at 7.5 µM (by protocol). actives 0.77% (n = 300,000). AID 2098, 2009;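 active = more than half of replicate wells show activity change below -50%, luminescence cut by over half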;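 note: luciferase reports HSF-1 transcriptional activity via heat shock element; 0% = median of DMSO wells and -100% = zero luminescence signal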
HSF1 activator: HSF-1 activators, primary screen, NIH3T3-HGL cells, MG132 stress, luminescence, single point; NIH3T3-HGL HSF-1 luciferase reporter, 8 h; 100% = twice DMSO control signal; actives 1.7% (n = 300,000); AID 504408, 2011; activation, % at 9 µM;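 active = mean replicate activation of at least 50% with a set share of replicates each reaching 50%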;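 note: 0% = median of the neutral control wells and 100% = twice that signal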
FID counter: compounds displacing fluorescent DNA intercalator, primary screen, artefact control for HCV NS3 helicase inhibitor project, biochemical, FID fluorescence | DNA fluorescent intercalator displacement | inhibition, % at 7.9 µM | actives 0.17% (n = 290,000) | AID 1845, 2009; in the data active = inhibition above about 37%;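 note: 0% = vehicle and 100% = reference compound; higher means more ethidium bromide displaced from hairpin DNA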
core dimer inh: inhibitors of HCV core protein dimerization, primary screen, biochemical, TR-FRET, high-throughput; actives 0.33% (n = 300,000); inhibition, % at 5 µM; TR-FRET GST/Flag-core106 dimerization, 1536-well;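 active = inhibition above the mean of all tested compounds plus 3 SD, set per screening campaign, cut at about 45% in these data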
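System: GST-tagged and Flag-tagged HCV core protein residues 1-106 / Input: core106 proteins, GST 13.5 nM and Flag 17 nM / Buffer or medium: KF-containing HEPES buffer, pH 7.45, DTT, CHAPS, BSA / Probe or stimulus: Eu-anti-GST and XL665-anti-Flag labelled anti-tag antibodies / Schedule: 4 h, 22.5 °C incubation / Technique: TR-FRET 671 and 617 nm emission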
* = called active by the depositor; . = no result shown. An excerpt weighted towards active compounds, which were near 3.9% of everything screened.

SMILES	HCV NS3 hel inh	HSP90 inh	HSF1 inhib	HSF1 activator	FID counter	core dimer inh
O=C(CSc1nncs1)Nc1ccc(S(=O)(=O)N2CCCC2)cc1	2	0	-6	0	-12	-3
N#Cc1nc(-c2cccc3ccccc23)oc1NCCN1CCCCC1	-10	-2	55	70*	9	3
CCCNC(=O)Cn1c(=O)/c(=C\c2ccc(-c3cccc([N+](=O)[O-])c3)o2)s/c1=C\C(=O)C(C)(C)C	20	0	-1	-11	-3	57*
COc1ccc(CCNC(=O)C(=O)NCC2OCCN2S(=O)(=O)c2cc(F)ccc2F)cc1 (centres undefined)	19	3	-3	-1	-30	15
CCOC(=O)CSC1=C(C#N)C(c2ccccc2C)C2=C(CCCC2=O)N1 (centres undefined)	-2	-4	-85*	-89	-14	-7
CC(O)CNC(=O)C1CCN(Cc2ccc(OCc3ccccc3)cc2)CC1 (centres undefined)	-9	-4	2	15	11	1
CCOC(=O)c1c(S(=O)(=O)N2CCCC(C(=O)Nc3ncccc3C)C2)c(C)n(C)c1C (centres undefined)	-2	-8	-9	-13	-15	-4
COc1ccc(CCNC(=O)Nc2cccc([N+](=O)[O-])c2)cc1OC	-8	-2	26	71*	-1	-2
CC(=O)Oc1ccc(-c2nc3ccccc3c(=O)o2)cc1	4	3	-7	8	-3	-8
COc1ccc(C=C2C(=O)OC(C)(C)OC2=O)cc1OC	-5	2	-4	13	2	-12
COc1ccc2c(c1)c(/C=N/Nc1nc3ccccc3[nH]1)c(C)n2C	-38	6	213	206*	7	-26
COc1ccc(-c2cc(-c3cc(OC)ccc3O)[nH]n2)cc1	-7	0	1	1	-8	-2
CCC1=NN(C(=O)c2cccnc2)C(O)(C(F)(F)F)C1 (centres undefined)	4	-5	-6	-8	-6	-2
CCOc1ccc(CNC(=S)N/N=C\c2ccc([N+](=O)[O-])cc2)cc1	-7	5	7	9	4	21
CN1CCC(N(C)C(=S)NCCc2ccccc2)CC1	8	1	0	-9	16	-2
O=C(Oc1ccc2c(c1)OCO2)c1ccc(F)cc1Cl	8	2	26	63*	-7	-1
Cn1cc([N+](=O)[O-])c(C(=O)Nc2ccc(-c3nc4ccccc4o3)cc2)n1	0	1	281	285*	-2	-2
Cc1ccc(C)c(NC(=O)CC(NCCCN2CCOCC2)C(=O)O)c1 (centres undefined)	-3	-3	.	.	1	.
CCOc1ccc(C(=O)Nc2cccc(C)n2)cc1	-27	8	17	43	-27	-10
COc1cc(/C=C(\C#N)C(=O)Nc2cccc3ncccc23)ccc1O	9	-1	14	63*	-2	-5
O=C(N/N=C/C(Br)=C/c1ccccc1)c1cccnc1	6	-1	71	82*	-10	1
Cc1ccccc1CN1CCN(Cc2cc3ccccc3o2)CC1CCO (centres undefined)	-10	-1	-1	-9	-7	5
COC(=O)CN1C(c2ccc(OC)cc2)=Nc2ccc(Cl)cc2C1c1ccccc1 (centres undefined)	-18	8	-1	18	9	6
CC(=O)Oc1ccc(Cl)cc1/C=C/c1ccc2ccccc2n1	-8	-6	46	60*	-20	5
COCCn1c(SCc2ccc(Cl)cc2)nc2c1c(=O)[nH]c(=O)n2C	.	.	17	58*	.	3
SMILES	HCV NS3 hel inh	HSP90 inh	HSF1 inhib	HSF1 activator	FID counter	core dimer inh
Cc1ccc(S(=O)(=O)NC(=O)c2cc(C)n(CCCn3ccnc3)c2C)cc1	6	4	-1	0	-4	5
Cc1ccc(Nc2nc3ccccc3s2)cc1	-5	1	28	60*	-10	5
O=C(c1ccco1)c1nnn(Cc2ccccc2)c1-c1ccccc1	1	0	39	64*	-23	6
O=c1[nH][nH]c(-c2ccccc2O)c1C(C[N+](=O)[O-])c1ccccc1 (centres undefined)	8	-1	165	228*	-8	-5
NS(=O)(=O)c1ccc(NNC(=O)c2ccc(F)cc2F)cc1	-7	-3	1	27	-5	-2
CC(=O)Nc1cc(C(=O)N(C)Cc2ccccc2)ccc1S(=O)(=O)c1ccc(C)cc1	-2	-4	6	7	-31	5
CN1CCN(C(=O)C2=C[C@H](C3CC3)C[C@H](OCc3ccc(CO)cc3)O2)CC1	.	.	0	13	.	5
CCOC(=O)N1CCN(C(=O)c2ccc3c(c2)sc2nc(-c4ccc(OC)cc4)cn23)CC1	-4	5	.	.	-10	10
Nc1nc2nn(-c3ccccc3)nc2c(=O)[nH]1	1	3	21	55*	-1	13
CC(=O)Oc1cccc(C(=O)Nc2ccc3c(c2)C(=O)N(CC2CCCO2)C3=O)c1 (centres undefined)	4	-2	38	72*	-14	.
COc1ccc(C(C[N+](=O)[O-])C2(c3ccc(OC)c(OC)c3)C(=O)c3ccccc3C2=O)cc1 (centres undefined)	6	1	146	214*	2	-42
Cc1ccc(C=C2C(=O)c3ccccc3C2=O)o1	29	2	-2	-10	-11	11
Cc1ccc(S(=O)(=O)N2CCN(C(=O)c3cccc(-n4cccc4)c3)CC2)cc1	.	.	5	1	.	31
CCn1c(-c2ccccc2)ccc(C#N)c1=O	1	-2	-5	7	0	0
CSc1nnc(-c2ccccc2)c(-c2ccccc2)n1	11	0	-3	-11	-10	0
CCN(CC)c1ccc(C(=O)NNC(=O)CCl)cc1	8	6	-2	-2	0	1
Cc1cc(C)c2c(N)c(C(=O)Nc3cccc(C)c3C)sc2n1	-6	1	13	52*	-5	0
Cc1ccc(C(=O)C=CNNC(=O)c2ccccc2)cc1	13	3	11	26	-20	-4
CCCN(Cc1ccccc1)C(=S)NC(=O)c1ccccc1[N+](=O)[O-]	-2	-1	-60*	-67	-6	-1
Cc1oc(S(=O)(=O)N(C)C)cc1C(=O)Nc1ccc(Cl)cc1	-1	2	15	55*	-1	0
Cc1ccc(Cl)c2c1=NC(=O)C=2c1[nH]c(=S)[nH]c1O	-9	-1	58	126*	7	1
CCC(=O)c1ccc(Oc2nc3c(c(=O)n(C)c(=O)n3C)n2CC)cc1	-2	-1	-17	-32	-25	6
